ChEMBL document CHEMBL1759888, “Biological evaluation of polyhalo 1,3-diazaheterocycle fused isoquinolin-1(2H)-imine derivatives” (Eur J Med Chem, 2011)
Converted amounts (≈) assume the structure as drawn.

What was measured:
[1] = Lipophilicity, log P of the compound; assay type: physicochemical; details: octanol/water
[2] = test system: A-431; test: Anticancer activity against human A431 cells after 72 hrs by MTT assay; details: A-431, 72 h
[3] = test system: HL-60; test: Anticancer activity against human HL60 cells after 48 hrs by MTT assay; details: HL-60, 48 h
[4] = test system: K562; test: Anticancer activity against human K562 cells after 48 hrs by MTT assay; details: K562, 48 h
[5] = test system: HepG2; test: Anticancer activity against human HepG2 cells after 72 hrs by MTT assay; details: HepG2, 72 h
[6] = test system: SK-OV-3; test: Anticancer activity against human SKOV3 cells after 72 hrs by MTT assay; details: SK-OV-3, 72 h
[7] = test system: CCRF S-180; test: Antitumor activity against mouse S180 cells xenografted in Kunming mouse assessed as tumor growth inhibition rate at 20 mg/kg, po administered for 10 days relative to control; assay type: functional; details: CCRF S-180, 240 h
Outline: (§1)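 Tumour cells taken in exponential growth and inoculated subcutaneously into the right flank axilla. Mice randomised, 10 per group. Compound in 0.5% CMC-Na given intragastrically daily for 10 days. Solvent control got an equal volume of vehicle; positive control got cyclophosphamide 20 mg/kg i.p. in saline. Tumours weighed at sacrifice; inhibition rate calculated against solvent control.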

[8] = test system: CCRF S-180; test: Antitumor activity against mouse S180 cells xenografted in Kunming mouse assessed as tumor growth inhibition rate at 60 mg/kg, po administered for 10 days relative to control; assay type: functional; details: CCRF S-180, 240 h; outline: as §1
[9] = test system: CCRF S-180; test: Antitumor activity against mouse S180 cells xenografted in Kunming mouse assessed as tumor growth inhibition rate at 180 mg/kg, po administered for 10 days relative to control; assay type: functional; details: CCRF S-180, 240 h; outline: as §1
[10] = test system: CCRF S-180; test: Antitumor activity against mouse S180 cells xenografted in po dosed Kunming mouse assessed as tumor tumor growth inhibition rate administered for 10 days relative to control; assay type: functional, organism-based; outline: as §1
[11] = test system: H22; test: Antitumor activity against mouse H22 cells xenografted in Kunming mouse assessed as tumor growth inhibition rate at 20 mg/kg, po administered for 10 days relative to control; assay type: functional; details: H22, 240 h
Outline: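 H22 tumour cells were harvested in exponential growth and inoculated subcutaneously into the right flank axilla. Mice were randomised into groups of 10. Test compound in 0.5% CMC-Na was given intragastrically daily for 10 days. Solvent controls got an equal volume of CMC-Na, and positive controls got cyclophosphamide 20 mg/kg ip in saline. Tumours were weighed at sacrifice to give the inhibition rate.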

[12] = test system: H22; test: Antitumor activity against mouse H22 cells xenografted in Kunming mouse assessed as tumor growth inhibition rate at 80 mg/kg, po administered for 10 days relative to control; assay type: functional; details: H22, 240 h; outline: as §1
[13] = test system: H22; test: Antitumor activity against mouse H22 cells xenografted in Kunming mouse assessed as tumor growth inhibition rate at 240 mg/kg, po administered for 10 days relative to control; assay type: functional; details: H22, 240 h; outline: as §1
[14] = test system: Mus musculus; test: Toxicity in Kunming mouse assessed as mouse mortality at 5000 mg/kg, po administered in 24 hr duration measured after 7 days; assay type: organism-based; parameters: dose 5000 mg/kg, route oral; details: in vivo, 168 h
Outline: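 Acute toxicity test in Kunming mice (18–22 g), each group treated with one compound. The compound was given orally within 24 h, and mice were then monitored continuously for up to 7 days for abnormal behaviour or death.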

[15] = test system: H22; test: Antitumor activity against mouse H22 cells xenografted in Kunming mouse assessed as tumor growth inhibition rate at 35 mg/kg, po administered for 10 days relative to control; assay type: functional; details: H22, 240 h; outline: as §1
[16] = test system: H22; test: Antitumor activity against mouse H22 cells xenografted in Kunming mouse assessed as tumor growth inhibition rate at 70 mg/kg, po administered for 10 days relative to control; assay type: functional; details: H22, 240 h; outline: as §1
[17] = test system: H22; test: Antitumor activity against mouse H22 cells xenografted in Kunming mouse assessed as tumor growth inhibition rate at 140 mg/kg, po administered for 10 days relative to control; assay type: functional; details: H22, 240 h; outline: as §1

Structure (SMILES) | logP [1] | IC50 [2] [µg/mL] | IC50 [3] [µg/mL] | IC50 [4] [µg/mL] | IC50 [5] [µg/mL] | IC50 [6] [µg/mL] | inhibition in vivo at 20 mg/kg [7] [%] | inhibition in vivo at 60 mg/kg [8] [%] | inhibition in vivo at 180 mg/kg [9] [%] | inhibition [10] | inhibition in vivo at 20 mg/kg [11] [%] | inhibition in vivo at 80 mg/kg [12] [%] | inhibition in vivo at 240 mg/kg [13] [%] | Activity [14] | inhibition in vivo at 35 mg/kg [15] [%] | inhibition in vivo at 70 mg/kg [16] [%] | inhibition in vivo at 140 mg/kg [17] [%]
N#Cc1c(Cl)c(Cl)c2c(C(=O)c3ccccc3)c3n(c(=N)c2c1Cl)CCO3 | 3.97 | 14.5 (≈ 34.6 µM) | 6 (≈ 14.3 µM) | 2.2 (≈ 5.25 µM) | 0.3 (≈ 0.717 µM) | 17.4 (≈ 41.6 µM) | – | – | – | – | – | – | – | – | – | – | –
Cc1ccc(C(=O)c2c3n(c(=N)c4c(F)c(C#N)c(F)c(Cl)c24)CCCN3)cc1 | 3.85 | 27.5 (≈ 66.6 µM) | 14.6 (≈ 35.4 µM) | 2.3 (≈ 5.57 µM) | 24.6 (≈ 59.6 µM) | 76.4 (≈ 185 µM) | – | – | – | – | – | – | – | – | – | – | –
Cc1ccc(C(=O)c2c3n(c(=N)c4c(F)c(C#N)c(F)c(F)c24)CCCN3)cc1 | 3.21 | 2.1 (≈ 5.3 µM) | 4.7 (≈ 11.9 µM) | 0.7 (≈ 1.77 µM) | 2.4 (≈ 6.05 µM) | 33.9 (≈ 85.5 µM) | – | – | – | – | – | – | – | – | – | – | –
N#Cc1c(F)c(F)c2c(C(=O)c3ccccc3)c3n(c(=N)c2c1F)CCO3 | 2.57 | 0.3 (≈ 0.812 µM) | 0.008 (≈ 0.0217 µM) | 0.0002 (≈ 0.000542 µM) | 0.1 (≈ 0.271 µM) | 0.2 (≈ 0.542 µM) | – | – | – | – | – | – | – | – | – | – | –
COc1ccc(C(=O)c2c3n(c(=N)c4c(F)c(C#N)c(F)c(Cl)c24)CCO3)cc1 | 3.21 | 2.1 (≈ 5.05 µM) | 1 (≈ 2.41 µM) | 0.5 (≈ 1.2 µM) | 2 (≈ 4.81 µM) | 23.8 (≈ 57.2 µM) | – | – | – | – | – | – | – | – | – | – | –
N#Cc1c(F)c(Cl)c2c(C(=O)c3ccccc3)c3n(c(=N)c2c1F)CCCN3 | 3.35 | 0.5 (≈ 1.25 µM) | 0.01 (≈ 0.0251 µM) | 0.03 (≈ 0.0752 µM) | 0.3 (≈ 0.752 µM) | 1.2 (≈ 3.01 µM) | 42.8 | 41.1 | 52.8 | Dose-dependent effect | 12.1 | 28.2 | 0 | Non-toxic | – | – | –
O=P1(N(CCCl)CCCl)NCCCO1 (configuration not stated) [CYCLOPHOSPHAMIDE ANHYDROUS] | – | – | – | – | – | – | 81.7 | – | – | – | 56.2 | – | – | – | – | – | –
COc1ccc(C(=O)c2c3n(c(=N)c4c(F)c(C#N)c(F)c(F)c24)CCCN3)cc1 | 2.7 | 1.1 (≈ 2.67 µM) | 0.02 (≈ 0.0485 µM) | 0.01 (≈ 0.0243 µM) | 0.8 (≈ 1.94 µM) | 2.6 (≈ 6.31 µM) | 35.9 | 38 | 19.1 | Dose-dependent effect | – | – | – | Non-toxic | 34.7 | 45.6 | 29.3

Now from value to compound, other results behind:

logP [1] | IC50 [2] [µg/mL] | IC50 [3] [µg/mL] | IC50 [4] [µg/mL] | IC50 [5] [µg/mL] | IC50 [6] [µg/mL] | Structure (SMILES) | inhibition in vivo at 20 mg/kg [7] [%] | inhibition in vivo at 60 mg/kg [8] [%] | inhibition in vivo at 180 mg/kg [9] [%] | inhibition [10] | inhibition in vivo at 20 mg/kg [11] [%] | inhibition in vivo at 80 mg/kg [12] [%] | inhibition in vivo at 240 mg/kg [13] [%] | Activity [14] | inhibition in vivo at 35 mg/kg [15] [%] | inhibition in vivo at 70 mg/kg [16] [%] | inhibition in vivo at 140 mg/kg [17] [%]
4.11 | 10.1 (≈ 23.4 µM) | 10.7 (≈ 24.8 µM) | 1.2 (≈ 2.78 µM) | 9.3 (≈ 21.5 µM) | 51.2 (≈ 119 µM) | N#Cc1c(Cl)c(Cl)c2c(C(=O)c3ccccc3)c3n(c(=N)c2c1Cl)CCCN3 | – | – | – | – | – | – | – | – | – | – | –
4.1 | 56.9 (≈ 123 µM) | 4.4 (≈ 9.53 µM) | 1.4 (≈ 3.03 µM) | 400 (≈ 866 µM) | 67.2 (≈ 146 µM) | COc1ccc(C(=O)c2c3n(c(=N)c4c(Cl)c(C#N)c(Cl)c(Cl)c24)CCCN3)cc1 | – | – | – | – | – | – | – | – | – | – | –
4.02 | 2.1 (≈ 4.69 µM) | 0.3 (≈ 0.67 µM) | 0.7 (≈ 1.56 µM) | 11.3 (≈ 25.2 µM) | – | COc1ccc(C(=O)c2c3n(c(=N)c4c(Cl)c(C#N)c(Cl)c(Cl)c24)CCN3)cc1 | – | – | – | – | – | – | – | – | – | – | –
4.61 | > 1000 | 58.2 (≈ 131 µM) | 9.3 (≈ 20.9 µM) | 277 (≈ 621 µM) | 826 (≈ 1850 µM) | Cc1ccc(C(=O)c2c3n(c(=N)c4c(Cl)c(C#N)c(Cl)c(Cl)c24)CCCN3)cc1 | – | – | – | – | – | – | – | – | – | – | –
3.36 | 4.9 (≈ 12.2 µM) | 0.5 (≈ 1.24 µM) | 1 (≈ 2.48 µM) | 17.7 (≈ 43.9 µM) | 34.5 (≈ 85.7 µM) | N#Cc1c(F)c(F)c2c(C(=O)c3ccc(Cl)cc3)c3n(c(=N)c2c1F)CCN3 | – | – | – | – | – | – | – | – | – | – | –
4.76 | 20.3 (≈ 44.9 µM) | 2.6 (≈ 5.75 µM) | 2.4 (≈ 5.31 µM) | 37.6 (≈ 83.2 µM) | 31.4 (≈ 69.4 µM) | N#Cc1c(Cl)c(Cl)c2c(C(=O)c3ccc(Cl)cc3)c3n(c(=N)c2c1Cl)CCN3 | – | – | – | – | – | – | – | – | – | – | –
4.03 | 3.4 (≈ 8.14 µM) | 0.8 (≈ 1.92 µM) | 0.7 (≈ 1.68 µM) | 4.4 (≈ 10.5 µM) | 19.7 (≈ 47.2 µM) | N#Cc1c(Cl)c(Cl)c2c(C(=O)c3ccccc3)c3n(c(=N)c2c1Cl)CCN3 | – | – | – | – | – | – | – | – | – | – | –
4.08 | 2.8 (≈ 6.46 µM) | 0.2 (≈ 0.462 µM) | 0.3 (≈ 0.692 µM) | 2.1 (≈ 4.85 µM) | 17.1 (≈ 39.5 µM) | N#Cc1c(F)c(Cl)c2c(C(=O)c3ccc(Cl)cc3)c3n(c(=N)c2c1F)CCCN3 | – | – | – | – | – | – | – | – | – | – | –
